Measured values as given in ChEMBL document CHEMBL5584302, “Exploration of Hydrazide-Based HDAC8 PROTACs for the Treatment of Hematological Malignancies and Solid Tumors” (J Med Chem, 2024).
Activity calls are given as the source filed them. The calls are words filed in the database; no cut-off is given here.

Tests used:
Jurkat [1] = assay: Induction of cell death in human Jurkat cells at 5 uM measured after 48 hrs in presence of chloroquine by flow cytometry analysis; type: functional, cell-based
Jurkat [2] = assay: Induction of cell cycle arrest in human Jurkat cells assessed as accumulation of cells at G0/G1 phase measured after 48 hrs by PI staining based flow cytometry analysis; type: functional; conditions: dose 0.13-3.3 µM
Jurkat [3] = assay: Induction of apoptosis in human Jurkat cells assessed as increase in caspase 3/7 activity incubated for 48 hrs; type: functional, cell-based; conditions: dose upper 5.0 µM
Jurkat [4] = assay: Upregulation of Ac-HH3 level in human Jurkat cells incubated for 6 hrs by Western blot analysis; type: functional, cell-based
Summary of the method: (§1)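 Jurkat cells exposed to the indicated compound concentrations for 6 h. Ac-SMC3 and Ac-HH3 were detected by Western blot with GAPDH as loading control. Bands were quantified by densitometry and normalized to the DMSO-treated group. Data are mean ± SEM of two independent experiments, compared with DMSO by one-way ANOVA.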

HCT-116 [5] = assay: Induction of apoptosis in human HCT-116 cells assessed as increase in caspase 3/7 activity incubated for 48 hrs; type: functional, cell-based; conditions: dose 12.5-5 µM
HCT-116 [6] = assay: Induction of apoptosis in human HCT-116 cells assessed as necrotic cells at 1.1 uM measured after 48 hrs by AnnexinV/FITC and PI staining based flow cytometry analysis (reference value: […]); type: functional
Jurkat [7] = assay: cells; conditions: Homo sapiens
THP-1 [8] = assay: Upregulation of Ac-HH3 level in human THP-1 cells at 0.04 to 3.3 uM measured after 24 hrs by Western blot analysis; type: functional, cell-based; conditions: dose 0.04-3.3 µM
Summary of the method: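 THP-1 cells were exposed to the compound at the indicated concentrations for 24 h, then immunoblotted for Ac-HH3, Ac-SMC3, Ac-tubulin and HDAC8 with GAPDH as loading control. Band intensities were quantified and normalized to the DMSO-treated group. Data are mean ± SEM of two independent experiments, analysed by one-way ANOVA against DMSO.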

Jurkat [9] = assay: Upregulation of Ac-SMC3 level in human Jurkat cells incubated for 6 hrs by Western blot analysis; type: functional, cell-based; conditions: dose <= 1.0 µM; summary of the method: as §1
HCT-116 [10] = assay: Upregulation of Ac-SMC3 level in human HCT-116 cells incubated for 6 hrs by Western blot analysis; type: functional, cell-based; conditions: dose 0.004-3.3 µM
Summary of the method: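 HCT116 cells were treated 6 h with the indicated concentrations. Ac-SMC3 was measured by Western blot with GAPDH as loading control, quantified by densitometry and normalized to the DMSO group. Data are mean ± SEM from two independent experiments; one-way ANOVA vs DMSO.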

Jurkat [11] = assay: Upregulation of Ac-tubulin level in human Jurkat cells at upto 1 uM measured after 6 hrs by Western blot analysis; type: functional, cell-based
Summary of the method: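 Jurkat cells were treated for 6 h at the indicated concentrations. Acetylated tubulin was probed by Western blot, with GAPDH as loading control.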

Jurkat [12] = assay: cells; conditions: Homo sapiens; remark: listed apart in the source
HCT-116 [13] = assay: cells; conditions: Homo sapiens
HCT-116 [14] = assay: Induction of apoptosis in human HCT-116 cells measured after 48 hrs by AnnexinV/FITC and PI staining based flow cytometry analysis; type: functional, cell-based; conditions: dose 1.1-10 µM
Jurkat [15] = assay: Induction of ferroptosis in human Jurkat cells assessed as increase in lipid peroxidation incubated for 24 hrs by BODIPY 581/591 C11 staining based flow cytometry analysis; type: functional, cell-based; conditions: dose 0.37-10 µM
HCT-116 [16] = assay: Induction of apoptosis in human HCT-116 cells assessed as increase in caspase 3/7 activity at 5 uM incubated for 48 hrs; type: functional, cell-based
A549 = assay: cells; conditions: Homo sapiens
HCT-116 [17] = assay: Induction of ferroptosis in human HCT-116 cells assessed as increase in lipid peroxidation at low concentration incubated for 24 hrs by BODIPY 581/591 C11 staining based flow cytometry analysis; type: functional, cell-based; conditions: dose 0.37-10 µM
Jurkat [18] = assay: Induction of ferroptosis in human Jurkat cells assessed as increase in lipid peroxidation incubated for 48 hrs by BODIPY 581/591 C11 staining based flow cytometry analysis; type: functional, cell-based
Jurkat [19] = assay: cells; conditions: Homo sapiens; remark: listed apart in the source
Jurkat [20] = assay: Effect on GSPT1 level in human Jurkat cells at upto 10 uM by Western blot analysis; type: functional, cell-based
Summary of the method: (§2)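 Jurkat cells were treated with graded concentrations for 6 h, alongside 10 μM pomalidomide. IKZF1, IKZF3 and GSPT1 were detected by Western blot, with GAPDH as the loading control.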

Jurkat [21] = assay: Effect on IKZF3 level in human Jurkat cells at upto 10 uM by Western blot analysis; type: functional, cell-based; summary of the method: as §2
THP-1 [22] = assay: cells; conditions: Homo sapiens
HCT-116 [23] = assay: Induction of cell cycle arrest in human HCT-116 cells assessed as accumulation of cells at G2/M phase measured after 48 hrs by PI staining based flow cytometry analysis; type: functional; conditions: dose 0.13-3.3 µM
HCT-116 [24] = assay: Upregulation of Ac-HH3 level in human HCT-116 cells incubated for 6 hrs by Western blot analysis; type: functional, cell-based; conditions: dose 0.004-3.3 µM
Summary of the method: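 HCT116 cells were incubated with graded concentrations for 6 h. Ac-HH3 was detected by Western blot with GAPDH as the loading control, then quantified by densitometry and normalized to DMSO-treated cells. Data are mean ± SEM of two independent experiments, compared against DMSO by one-way ANOVA.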

Jurkat [25] = assay: Upregulation of Ac-HH3 level in human Jurkat cells at 1 uM measured after 6 hrs by Western blot analysis; type: functional, cell-based; summary of the method: as §1
Jurkat [26] = assay: Upregulation of Ac-SMC3 level in human Jurkat cells measured after 6 hrs by Western blot analysis; type: functional, cell-based; conditions: dose 0.0001-1 µM; summary of the method: as §1
Jurkat [27] = assay: Induction of apoptosis in human Jurkat cells at 1.1 to 10 uM measured after 24 to 48 hrs by AnnexinV/FITC and PI staining based flow cytometry analysis; type: functional, cell-based; conditions: dose 1.1-10 µM, time 24-48 hrs
Jurkat [28] = assay: Upregulation of Ac-HH3 level in human Jurkat cells measured after 24 hrs by Western blot analysis; type: functional, cell-based; conditions: dose <= 10000.0 nM
Summary of the method: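 Jurkat cells were incubated 24 h with the indicated concentrations. Ac-HH3 was detected by Western blot against a GAPDH loading control, quantified by densitometry and normalized to DMSO-treated cells. Data are mean ± SEM of two independent experiments; one-way ANOVA vs DMSO.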

Jurkat [29] = assay: Upregulation of AcHH4 level on human Jurkat cells at 0.04 to 10 uM measured after 48 hrs by Western blot analysis; type: functional, cell-based; conditions: dose 0.04-10 µM
Jurkat [30] = assay: Upregulation of Ac-SMC3 level in human Jurkat cells at 1 uM measured after 6 hrs by Western blot analysis; type: functional, cell-based; summary of the method: as §1
Jurkat [31] = assay: Induction of cell death in human Jurkat cells at 5 uM measured after 48 hrs in presence of ferrostatin-1 by flow cytometry analysis; type: functional, cell-based
Jurkat [32] = assay: Induction of cell death in human Jurkat cells at 5 uM measured after 48 hrs in presence of necrostatin-1 by flow cytometry analysis; type: functional, cell-based
THP-1 [33] = assay: Induction of ferroptosis in human THP-1 cells assessed as increase in lipid peroxidation at 0.37 to 10 uM incubated for 24 hrs by BODIPY 581/591 C11 staining based flow cytometry analysis; type: functional, cell-based; conditions: dose 0.37-10 µM
HCT-116 [34] = assay: Upregulation of Ac-HH3 level in human HCT-116 cells at 0.04 to 3.3 uM measured after 24 hrs by Western blot analysis; type: functional, cell-based; conditions: dose 0.04-3.3 µM
Jurkat [35] = assay: Induction of cell death in human Jurkat cells at 5 uM measured after 48 hrs in presence of Z-VAD-FMK by flow cytometry analysis; type: functional, cell-based
Jurkat [36] = assay: Upregulation of AcHH3 level on human Jurkat cells at 0.04 to 10 uM measured after 48 hrs by Western blot analysis; type: functional, cell-based; conditions: dose 0.04-10 µM
Jurkat [37] = assay: cells; conditions: Homo sapiens; remark: listed apart in the source
Jurkat [38] = assay: Effect on IKZF1 level in human Jurkat cells at upto 10 uM by Western blot analysis; type: functional, cell-based; summary of the method: as §2
Jurkat [39] = assay: Induction of apoptosis in human Jurkat cells assessed as increase in caspase 3/7 activity at 5 uM incubated for 48 hrs; type: functional, cell-based

## CCCCCCNNC(=O)c1ccc(CNC(=O)CN2CCC(c3ccc(NC4CCC(=O)NC4=O)cc3)CC2)cc1 (stereo not given)
Jurkat [1]
  Activity: Active
Jurkat [2]
  Activity: Dose-Dependent Effect
Jurkat [3]
  Activity: Dose-Dependent Effect
Jurkat [4]
  Activity: Dose-Dependent Effect
HCT-116 [5]
  Activity: Dose-Dependent Effect
HCT-116 [6]
  Activity: 4.28%
Jurkat [7]
  IC50: 2000 nM
THP-1 [8]
  Activity: Active
Jurkat [9]
  Activity: Dose-Dependent Effect
HCT-116 [10]
  Activity: Dose-Dependent Effect
Jurkat [11]
  Activity: inactive
Jurkat [12]
  IC50: 1500 nM
HCT-116 [13]
  IC50: 3.8 µM
HCT-116 [14]
  Activity: Dose-Dependent Effect
Jurkat [15]
  Activity: Dose-Dependent Effect
HCT-116 [16]
  Activity: Active
A549
  IC50: 17.5 µM
HCT-116 [17]
  Activity: Active
Jurkat [18]
  Activity: inactive
Jurkat [19]
  IC50: 2800 nM
Jurkat [20]
  Activity: inactive
Jurkat [21]
  Activity: inactive
THP-1 [22]
  IC50: > 33.3 µM
HCT-116 [23]
  Activity: Dose-Dependent Effect
HCT-116 [24]
  Activity: Dose-Dependent Effect
Jurkat [25]
  Activity: Active
Jurkat [26]
  Activity: Dose-Dependent Effect
Jurkat [27]
  Activity: inactive
Jurkat [28]
  Activity: Dose-Dependent Effect
Jurkat [29]
  Activity: Active
Jurkat [30]
  Activity: Active
Jurkat [31]
  Activity: Active
Jurkat [32]
  Activity: Active
THP-1 [33]
  Activity: inactive
HCT-116 [34]
  Activity: Active
Jurkat [35]
  Activity: Active
Jurkat [36]
  Activity: Active
Jurkat [37]
  IC50: 2500 nM
Jurkat [38]
  Activity: inactive
Jurkat [39]
  Activity: Active
